Measurements reported in ChEMBL document CHEMBL1134778, “Amino acid phosphoramidate monoesters of 3'-azido-3'-deoxythymidine: relationship between antiviral potency and intracellular metabolism” (J Med Chem, 2001).
pEC50, pIC50: −log10 of the molar value.

Assays:
[1] = organism: Homo sapiens; test: Inhibition of Phosphoramidase activity with AZT L-amino acid carbamates; format: functional; details: concentration not given here
Outline: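 CEM cells (1.5 × 10^8) sonicated in 1 mL 20 mM Tris-HCl, 500 mM NaCl, pH 7.5. Whole lysate incubated 45 min at 37 °C with phosphoramidate (from 10 mM water stock) and carbamate (from 10 mM DMSO stock), then stopped with methanol. AZT-MP quantified by RP-HPLC-RIA against a no-carbamate control. Mean of two experiments.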

[2] = test system: CCRF-CEM; test: Concentration required to kill 50% of CEM cells; format: functional, cell-based; details: Homo sapiens
Outline: (§1)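 Uninfected PHA-stimulated PBMCs or CEM cells plated at 2.5 × 10^5 cells/well with diluted drug. Incubated 6 days at 37 °C, 10% CO2. XTT/PMS added and incubated 4 h at 37 °C. Absorbance read at 450 nm, 630 nm reference.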

[3] = organism: Homo sapiens; test: Effective concentration of required to inhibit the replication of HIV-1 BY 50% in PMBCs from donor 2; format: functional, organism-based
[4] = organism: Homo sapiens; test: Effective concentration of required to inhibit the replication of HIV-1 BY 50% in PMBCs from donor 1; format: functional, organism-based
[5] = organism: Homo sapiens; test: Concentration required to kill 50% of PBMCs; format: functional, organism-based; outline: as §1
[6] = Inhibition of AZT-MP production by cell free extracts of CEM cells; format: functional, Homo sapiens, CCRF-CEM; design: unit not given here
Outline: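 CEM cells (1.5 × 10^8) sonicated in 1 mL 20 mM Tris-HCl, 500 mM NaCl, pH 7.5. Lysate incubated with phosphoramidate and carbamate, each added from 10 mM stock, for 45 min at 37 °C, then stopped with methanol. AZT-MP quantified by RP-HPLC-RIA against a no-carbamate control. Mean of two experiments.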

[7] = organism: Homo sapiens; test: Effective concentration to inhibit HIV-1 replication by 50% in PMBCs cells from donor 1; format: functional, cell-based
[8] = organism: Homo sapiens; test: Effective concentration required to inhibit the replication of HIV-1 by 50% in PMBCs in the presence of thymidine; format: functional, organism-based
[9] = organism: Homo sapiens; test: Effective concentration required to inhibit the replication of HIV-1 with no pretreatment of activated PBMCs; format: functional, organism-based
Outline: (§2)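 Uninfected PHA-stimulated PBMCs (2.5 × 10^5 cells/mL) given compound in ddH2O in triplicate for 2 h at 37 °C, then LAI/HIV-1 (5000 DPM/10^6 cells) added. In parallel cultures, cells were infected 3 h first and then treated. After 6 days at 37 °C, supernatant RT activity measured.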

[10] = organism: Homo sapiens; test: Effective concentration to inhibit HIV-1 replication by 50% in PMBCs cells from donor 2; format: functional, cell-based
Outline: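 Ficoll-isolated human PBMCs, PHA-stimulated, grown in RPMI 1640 with 10% heat-inactivated FBS, penicillin/streptomycin and IL-2 (10 U/mL) at 37 °C. Cells were infected with LAI/HIV-1, and compounds in ddH2O were added to duplicate or triplicate cultures. After 6 days, supernatant viral RT activity was measured.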

[11] = organism: Homo sapiens; test: (§3) Intracellular of AZT-TP concentrations in LAI/HIV-1 infected PMBCs was determined at a conc of 10 uM); format: functional, organism-based
Outline: (§4)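 PHA-stimulated, LAI/HIV-1-infected PBMCs (donor 2) at 10^6 cells/mL, triplicate, given 10 µM compound ± 50 µM thymidine for 18 h at 37 °C. Cells washed, extracted in 60% methanol overnight at −20 °C, dried and reconstituted. AZT-TP quantified by inhibition of recombinant HIV-1 RT (poly(rA)-oligo(dT), 3H-TTP, 2 h at 37 °C) relative to AZT-TP standards; pmol/10^6 cells.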

[12] = test system: U1; test: Antiviral activity was determined in chronically infected U1 cell line with HIV-1; format: functional, cell-based; details: Homo sapiens
Outline: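 HIV-1 chronically infected U1 cells (1.5 × 10^5 cells/well) in RPMI 1640 with 10% FBS and 10 ng/mL TNF-α. Compound in ddH2O added to duplicate cultures. Incubated 48 h at 37 °C, 5% CO2. Supernatant p24gag measured by ELISA; XTT assay run on the remaining culture.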

[13] = test system: CCRF-CEM; test: Effective concentration to inhibit HIV-1 replication by 50% in CEM cells; format: functional, cell-based; details: Homo sapiens
Outline: (§5)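 PHA-stimulated CEM cells infected 3 h at 37 °C with LAI/HIV-1 (10 000 DPM RT activity/10^6 cells), then washed. Resuspended at 2.5 × 10^5 cells/mL in medium with 10 U/mL IL-2. Drugs in ddH2O added to duplicate or triplicate cultures. Held 6 days at 37 °C; supernatant p24 measured by ELISA.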

[14] = organism: Homo sapiens; test: Effective concentration required to inhibit the replication of HIV-1 by 50% in PMBCs in the absence of thymidine; format: functional, organism-based
[15] = organism: Homo sapiens; test: Concentration required to kill 50% of PBMCs cells; format: functional, cell-based; details: PBMC; outline: as §1
[16] = organism: Homo sapiens; test: Effective concentration required to inhibit the replication of HIV-1 with 2 hr pretreatment of activated PBMCs; format: functional, organism-based; outline: as §2
[17] = test system: Human immunodeficiency virus 1; test: Concentration required to inhibit the production of proviral DNA in unactivated PBMCs
[18] = test system: Human immunodeficiency virus 1; test: Concentration required to inhibit HIV-1 replication by 50% in activated PBMCs
[19] = organism: Homo sapiens; test: as §3; format: functional, organism-based; outline: as §4; remark: listed apart in the source
[20] = test system: CCRF-CEM; test: Effective concentration of required to inhibit the replication of HIV-1 BY 50% in CEM cells; format: functional, cell-based; details: Homo sapiens; outline: as §5
[21] = organism: Homo sapiens; test: Effective concentration required to inhibit the replication of HIV-1 in activated PBMCs; format: functional, organism-based
Outline: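 PBMCs held 2 days either resting (no PHA, no IL-2) or with 10 μg/mL PHA, then IL-2 10 U/mL. Nonadherent cells infected with LAI/HIV-1 (5000 DPM/10^6 cells) for 3 h and washed. Plated at 2.5 × 10^5 cells/mL, compounds added in triplicate, 6 days at 37 °C. Supernatant RT activity measured; proviral gag DNA by PCR normalised to IFN-β1.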

[22] = organism: Homo sapiens; test: Effective concentration required to inhibit the replication of HIV-1 by 50% in PMBCs from donor 1; format: functional, organism-based
[23] = organism: Homo sapiens; test: Effective concentration required to inhibit the replication of HIV-1 by 50% in PMBCs from donor 2; format: functional, organism-based

COC(=O)[C@H](Cc1ccccc1)NC(=O)OC[C@H]1O[C@@H](n2cc(C)c(=O)[nH]c2=O)C[C@@H]1N=[N+]=[N-].COC(=O)[C@H](Cc1ccccc1)NP(=O)(O)OC[C@H]1O[C@@H](n2cc(C)c(=O)[nH]c2=O)C[C@@H]1N=[N+]=[N-] [listing 1 of 2 here]
inhibition [1]: 99.6%

CNC(=O)[C@H](Cc1c[nH]c2ccccc12)NP(=O)(O)OC[C@H]1O[C@@H](n2cc(C)c(=O)[nH]c2=O)C[C@@H]1N=[N+]=[N-]
pIC50 [2]: < 4.00 | pEC50 [3]: 5.74 | pEC50 [4]: 6.15 | pIC50 [5]: < 4.00

COC(=O)[C@@H](Cc1c[nH]c2ccccc12)NP(=O)(O)OC[C@H]1O[C@@H](n2cc(C)c(=O)[nH]c2=O)C[C@@H]1N=[N+]=[N-].COC(=O)[C@H](Cc1c[nH]c2ccccc12)NC(=O)OC[C@H]1O[C@@H](n2cc(C)c(=O)[nH]c2=O)C[C@@H]1N=[N+]=[N-] [listing 1 of 2 here]
Activity [6]: 2.56

COC(=O)[C@H](Cc1c[nH]c2ccccc12)NP(=O)(O)OC[C@H]1O[C@@H](n2cc(C)c(=O)[nH]c2=O)C[C@@H]1N=[N+]=[N-]
pIC50 [2]: < 4.00 | pEC50 [7]: 5.70 | pEC50 [8]: 4.52 | pEC50 [9]: 6.46 | pEC50 [10]: 6.46 | Concentration (pM (10e6*cells)-1) [11]: 0.22 | pEC50 [12]: 4.40 | pEC50 [13]: 8.40 | pEC50 [14]: 6.46 | pIC50 [15]: < 4.00 | pEC50 [16]: > 8.00 | IC100 [17]: 0.1 µM | pEC50 [18]: 6.46 | Activity [6]: 6.39 | Concentration (pM (10e6*cells)-1) [19]: 0.01

Cc1cn([C@H]2C[C@H](N=[N+]=[N-])[C@@H](CO)O2)c(=O)[nH]c1=O [ZIDOVUDINE]
pEC50 [8]: 6.52 | pEC50 [20]: > 9.00 | pEC50 [3]: 8.15 | pEC50 [9]: 8.00 | Concentration (pM (10e6*cells)-1) [11]: 1.37 | pEC50 [12]: 4.60 | pEC50 [4]: 8.22 | pEC50 [14]: 8.15 | pIC50 [5]: < 4.00 | pEC50 [16]: 7.82 | IC100 [17]: 0.01 µM | pEC50 [18]: 8.00 | Concentration (pM (10e6*cells)-1) [19]: 0.69

COC(=O)[C@@H](Cc1c[nH]c2ccccc12)NP(=O)(O)OC[C@H]1O[C@@H](n2cc(C)c(=O)[nH]c2=O)C[C@@H]1N=[N+]=[N-]
pIC50 [2]: < 4.00 | pEC50 [3]: 6.00 | pEC50 [4]: 6.00 | pIC50 [5]: < 4.00

COC(=O)[C@H](Cc1ccccc1)NP(=O)(O)OC[C@H]1O[C@@H](n2cc(C)c(=O)[nH]c2=O)C[C@@H]1N=[N+]=[N-] [listing 1 of 2 here]
Concentration (pM (10e6*cells)-1) [11]: 0.01 | Concentration (pM (10e6*cells)-1) [19]: 0

CNC(=O)[C@@H](Cc1c[nH]c2ccccc12)NP(=O)(O)OC[C@H]1O[C@@H](n2cc(C)c(=O)[nH]c2=O)C[C@@H]1N=[N+]=[N-]
pIC50 [2]: < 4.00 | pEC50 [3]: 6.74 | pEC50 [4]: 6.40 | pIC50 [5]: < 4.00

COC(=O)[C@H](Cc1ccccc1)NP(=O)(O)OC[C@H]1O[C@@H](n2cc(C)c(=O)[nH]c2=O)C[C@@H]1N=[N+]=[N-] [listing 2 of 2 here]
pEC50 [21]: < 4.00 | pIC50 [2]: < 4.00 | pEC50 [8]: < 4.00 | pEC50 [20]: > 9.00 | pEC50 [3]: 4.82 | pEC50 [9]: 4.82 | pEC50 [12]: 4.60 | pEC50 [4]: 4.52 | pEC50 [14]: 4.82 | pIC50 [5]: < 4.00 | pEC50 [16]: 6.00 | IC100 [17]: >100 µM | Activity [6]: 6.3

COC(=O)[C@@H](NP(=O)(O)OC[C@H]1O[C@@H](n2cc(C)c(=O)[nH]c2=O)C[C@@H]1N=[N+]=[N-])C(C)C
pIC50 [2]: < 4.00 | pEC50 [8]: 4.52 | pEC50 [22]: 5.89 | pEC50 [14]: 6.46 | pIC50 [5]: < 4.00 | IC100 [17]: 0.1 µM | pEC50 [23]: 6.05 | pEC50 [18]: 6.46

CNC(=O)[C@H](Cc1ccccc1)NP(=O)(O)OC[C@H]1O[C@@H](n2cc(C)c(=O)[nH]c2=O)C[C@@H]1N=[N+]=[N-]
pIC50 [2]: < 4.00 | pEC50 [3]: 6.60 | pEC50 [4]: 6.74 | pIC50 [5]: < 4.00

COC(=O)[C@H](C)NP(=O)(O)OC[C@H]1O[C@@H](n2cc(C)c(=O)[nH]c2=O)C[C@@H]1N=[N+]=[N-]
pIC50 [2]: < 4.00 | pEC50 [3]: 7.52 | pEC50 [4]: 7.30 | pIC50 [5]: < 4.00

COC(=O)[C@H](CC(C)C)NP(=O)(O)OC[C@H]1O[C@@H](n2cc(C)c(=O)[nH]c2=O)C[C@@H]1N=[N+]=[N-]
pIC50 [2]: < 4.00 | pEC50 [3]: 6.00 | pEC50 [4]: 5.89 | pIC50 [5]: < 4.00

COC(=O)[C@@H](Cc1c[nH]c2ccccc12)NP(=O)(O)OC[C@H]1O[C@@H](n2cc(C)c(=O)[nH]c2=O)C[C@@H]1N=[N+]=[N-].COC(=O)[C@H](Cc1c[nH]c2ccccc12)NC(=O)OC[C@H]1O[C@@H](n2cc(C)c(=O)[nH]c2=O)C[C@@H]1N=[N+]=[N-] [listing 2 of 2 here]
inhibition [1]: 60%

CNC(=O)[C@@H](Cc1ccccc1)NP(=O)(O)OC[C@H]1O[C@@H](n2cc(C)c(=O)[nH]c2=O)C[C@@H]1N=[N+]=[N-]
pIC50 [2]: < 4.00 | pEC50 [3]: 7.00 | pEC50 [4]: 6.05 | pIC50 [5]: < 4.00

COC(=O)[C@@H](Cc1ccccc1)NP(=O)(O)OC[C@H]1O[C@@H](n2cc(C)c(=O)[nH]c2=O)C[C@@H]1N=[N+]=[N-]
pIC50 [2]: < 4.00 | pEC50 [3]: 7.10 | pEC50 [4]: 7.05 | pIC50 [5]: < 4.00

COC(=O)[C@H](Cc1ccccc1)NC(=O)OC[C@H]1O[C@@H](n2cc(C)c(=O)[nH]c2=O)C[C@@H]1N=[N+]=[N-].COC(=O)[C@H](Cc1ccccc1)NP(=O)(O)OC[C@H]1O[C@@H](n2cc(C)c(=O)[nH]c2=O)C[C@@H]1N=[N+]=[N-] [listing 2 of 2 here]
Activity [6]: 0.03
